Screens deposited in PubChem by Broad Institute.
SIRT5 block – SIRT5 desuccinylase inhibitors, primary screen, biochemical, fluorescence imaging, single point, set 5. NAD-dependent protein deacylase sirtuin-5, mitochondrial (Homo sapiens), Q9NXA8. Purified SirT5, succinyl-peptide AMC, trypsin-coupled fluorescence. inhibition, % at 15 µM. 330,000 tested, 1.1% active. AID 652115, 2013; in the data active means inhibition above about 15%; inconclusive means no clear call, values can overlap the other calls
E-selectin induc – E-selectin induction in HUVECs, primary screen, imaging, HUVEC, immunofluorescence imaging, single point; P16581; AID 686992, 2013; activation, % at 7.58 µM; normalized: neutral wells 0, TNF-alpha wells 100; 260,000 tested, 0.37% active;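 active means mean E-selectin-positive cell signal at least 10% of the positive control, reached in at least 60% of replicates, without over 20% cell loss; inconclusive means no rule given, readout overlaps actives, possibly toxicity-flagged; inactive means the rest, including those meeting only one limit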
Target sequence (P16581 whole entry, looked up): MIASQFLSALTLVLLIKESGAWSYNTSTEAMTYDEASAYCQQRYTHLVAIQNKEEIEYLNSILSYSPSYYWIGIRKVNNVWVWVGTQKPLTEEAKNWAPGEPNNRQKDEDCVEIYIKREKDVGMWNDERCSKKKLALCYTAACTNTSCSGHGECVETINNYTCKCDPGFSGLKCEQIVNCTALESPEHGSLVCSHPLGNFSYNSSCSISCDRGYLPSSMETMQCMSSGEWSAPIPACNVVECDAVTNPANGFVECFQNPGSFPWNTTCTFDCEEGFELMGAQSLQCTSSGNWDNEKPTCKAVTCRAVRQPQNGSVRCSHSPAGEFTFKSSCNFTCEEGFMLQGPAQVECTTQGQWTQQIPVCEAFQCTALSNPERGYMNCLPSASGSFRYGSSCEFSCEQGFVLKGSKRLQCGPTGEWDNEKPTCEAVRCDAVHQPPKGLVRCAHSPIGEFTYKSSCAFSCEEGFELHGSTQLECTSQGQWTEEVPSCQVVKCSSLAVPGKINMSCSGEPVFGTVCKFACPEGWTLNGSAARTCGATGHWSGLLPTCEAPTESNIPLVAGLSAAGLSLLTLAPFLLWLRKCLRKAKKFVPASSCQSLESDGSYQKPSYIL
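System: HUVEC, human umbilical vein endothelial cells; quantity: 3,000 cells/well; buffer or medium: EGM-2 medium, gelatin-coated wells; dosing: single-point compound dose; detection: immunofluorescence imaging; evaluation: % PE-positive cells; benchmarks: TNF-alpha, DMSO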
DENV2 CPE rescue – inhibitors of DENV2 cytopathic effect, primary screen, cell-based, plate reader, single concentration. DENV2-infected cells, cytopathic effect rescue. CPE inhibition, % at 9.99 µM. 350,000 tested, 1.7% active. AID 651640, 2012; in the data active means CPE inhibition above about 20%, passing the limit was not always enough; inconclusive means no clear call, values can overlap the other calls; tested in BHK-21 cells;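 further: 0% = median of neutral control wells and 100% = median of positive control wells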
* = called active by the depositor; ? = inconclusive; nt = not tested or not shown. The list is not random: actives were taken first. Their share in the collection is about 2.8%.

SMILES	SIRT5 block	E-selectin induc	DENV2 CPE rescue
COc1cccc(NC(=O)CC2Oc3ccccc3NC2=O)c1 (stereo not drawn)	-4	0	0
CCCS(=O)(=O)N1CCn2c(nc3ccccc32)C1	15*	nt	-5
COCC(=O)Nc1ccc2c(c1)OC[C@H](C)N(Cc1cncnc1)C[C@@H](C)[C@H](OC)CN(C)C2=O	nt	0	nt
Cc1cccc(C)c1-n1nnnc1-c1nc2ccccc2[nH]c1=O	2	49*	10
COc1ccc(S(=O)(=O)Nc2ccc3c(c2)C(=O)N([C@H](C)CO)C[C@H](C)[C@@H](CN(C)C(=O)CCC(F)(F)F)OCCCC[C@@H](C)O3)cc1	1	0	10
C[C@H]1CN([C@@H](C)CO)C(=O)c2cccc(NC(=O)c3nc4ccccc4s3)c2O[C@@H]1CN(C)Cc1ccccc1	4	0	-6
CC(=C\c1ccco1)/C=C(\C#N)C(=O)NCCc1c[nH]c2ccccc12	0	1	58*
COc1ccc(-c2ccc([C@H]3[C@@H](C#N)N(C(=O)NC(C)C)[C@@H]3CO)cc2)cc1	2	0	-8
COc1ccc(-c2ccc([C@H]3[C@@H](C#N)N(C(=O)C4CC4)[C@@H]3CO)cc2)cc1	1	0	56*
COc1cccc(-c2cnc3c(NC(C)=O)cc(-c4ccncc4)cn23)c1	0	0	-9
COCCn1c(-c2ccc(-c3ccc([N+](=O)[O-])cc3Br)o2)nc2c1c(=O)[nH]c(=O)n2CC(C)C	15*	nt	1
COc1ccccc1C(=O)N1C[C@@H]2[C@H](c3ccccc31)[C@H](CO)N2CC1CCCC1	-4	1	-11
CN1C(=O)c2cc(NC(=O)C3CC3)ccc2OC[C@H]2O[C@@H](CC(=O)NCc3cccc(F)c3)CC[C@@H]21	nt	0	-1
CCOC(=O)N1C2=NC(C(=O)OC)=C(C(=O)OC)[C@@H]3Nc4ccccc4[C@]23C[C@H]1C(=O)OC	nt	0	1
COc1ccc(S(=O)(=O)N(C)C[C@H]2OCCCC[C@H](C)Oc3ccc(NC(=O)Nc4c(C)noc4C)cc3C(=O)N([C@H](C)CO)C[C@H]2C)cc1	-1	0	-11
C[C@@H]1CN([C@H](C)CO)C(=O)c2cc(-c3ccncc3)cnc2O[C@@H]1CN(C)C(=O)c1cccc(F)c1	4	0	4
CCNC(=O)C[C@H]1CC[C@H]2[C@@H](COC[C@H](O)CN2C(=O)c2cc(Cl)cc(Cl)c2)O1	nt	0	0
CS(=O)(=O)Nc1ccc2c(c1)[C@H]1C[C@H](CC(=O)O)O[C@@H](CO)[C@H]1O2	-4	1	25*
COc1ccc(NC(=O)Nc2ccc3c(c2)C(=O)N(C)C[C@@H](OC)[C@H](C)CN[C@H](C)CO3)cc1	nt	0	nt
COc1cccc(S(=O)(=O)Nc2ccc3c(c2)C(=O)N(C)C[C@H](OC)[C@@H](C)CN(Cc2ccccc2F)[C@@H](C)CO3)c1	nt	0	1
COc1ccccc1NC(=O)N[C@H]1C=C[C@@H](CC(=O)NCc2ccc(Cl)c(Cl)c2)O[C@@H]1CO	-1	0	?
O=C(N[C@@H]1CC[C@@H](CCNC(=O)C2CCCC2)O[C@H]1CO)c1ccncc1	1	0	1
O=C(NC1CCN(Cc2ccccc2)CC1)c1ccc(CS(=O)c2ccccc2Cl)o1 (stereo not drawn)	nt	0	70*
CCNC(=O)Nc1ccc2c(c1)C(=O)N(C)[C@@H]1CC[C@H](CC(=O)NCc3ccccc3F)O[C@H]1CO2	0	0	71*
C[C@H]1CCCCO[C@@H](CN(C)C(=O)Nc2ccc(C(F)(F)F)cc2)[C@@H](C)CN([C@@H](C)CO)C(=O)c2cc(NS(=O)(=O)c3ccccc3)ccc2O1	2	0	12
SMILES	SIRT5 block	E-selectin induc	DENV2 CPE rescue
C[C@@H]1CN([C@@H](C)CO)C(=O)c2cc(NS(=O)(=O)c3ccc(F)cc3)ccc2O[C@@H](C)CCCCO[C@H]1CN(C)CC1CCCCC1	9	0	-19
c1ccc(CN2CCC(=NNc3nc4ccccc4[nH]3)CC2)cc1	10	nt	1
O=C(O)Cc1ccc(NC(=O)c2ccc(NC(=O)C3CC3)cc2)cc1	-2	-1	82*
COC(=O)c1cccnc1-n1c(=O)c2cccnc2n(Cc2cccc([N+](=O)[O-])c2)c1=O	0	-1	-7
CCCN1C[C@@H](C)[C@H](OC)CN(C)C(=O)c2cc(NC(=O)Nc3ccccc3F)ccc2OC[C@H]1C	8	0	4
COc1ccccc1CN1C(=O)c2ccccc2[C@@H](C(=O)NCc2ccccc2)[C@@H]1c1ccc(CO)cc1	-1	nt	3
C[C@H](CO)N1C[C@H](C)[C@H](CN(C)C(=O)C2CCC2)Oc2cc(-c3ccc(F)cc3)ccc2S1(=O)=O	nt	0	nt
O=C(NC1CCCC1)[C@@H]1[C@@H](CO)[C@@H]2Cn3c(ccc(-c4ccccc4)c3=O)[C@H]1N2CC1CC1	-8	0	25*
COc1cc(/C(C)=N/NC(=O)CN2CCN(S(=O)(=O)c3ccc(C)cc3)CC2)ccc1O	-5	0	-2
CC(C)[C@@H](C(=O)NC1CCN(Cc2ccccc2)CC1)N1C(=O)N2CCc3c([nH]c4ccccc34)[C@@]2(C)C1=O	nt	nt	39*
C[C@H](CO)N1C[C@H](C)[C@H](CN(C)C(=O)Nc2ccc(C(F)(F)F)cc2)OCCCC[C@H](C)Oc2ccc(NS(=O)(=O)c3ccccc3)cc2C1=O	0	0	41*
Cc1cccc(-c2ccc([C@H]3[C@@H](CO)N4CCCCN(C(=O)c5cccnc5)C[C@H]34)cc2)c1	-4	0	-12
c1ccc(-c2ccccc2OCCOCCN2CCOCC2)cc1	-1	0	-4
CCC(=O)Nc1ccc2c(c1)C(=O)N(C)[C@H]1CC[C@H](CC(=O)O)O[C@@H]1CO2	-7	0	-1
CNC[C@@H]1Oc2ccc(NS(=O)(=O)c3ccc(C)cc3)cc2CC(=O)N([C@@H](C)CO)C[C@H]1C	-5	21	13
NS(=O)(=O)c1cc(C(=O)NC2CCSc3ccccc32)ccc1Cl (stereo not drawn)	43*	nt	6
C[C@@H]1CN([C@@H](C)CO)C(=O)Cc2cc(NC(=O)c3ccncc3)ccc2O[C@@H]1CN(C)C(=O)Nc1ccccc1	nt	2	nt
COc1ccc2c3c([nH]c2c1)[C@@H](CO)N(C(=O)CN(C)C)CC31CCN(CC2CCCCC2)CC1	nt	0	-4
C/C=C/c1cnc2c(c1)C(=O)N([C@H](C)CO)C[C@H](C)[C@H](CN(C)C(=O)Cc1ccccc1)O2	-1	0	12
CCCC(=O)Nc1ccc2c(c1)C(=O)N(C)C[C@H](OC)[C@H](C)CN(Cc1ccncc1)[C@H](C)CO2	nt	0	nt
Cc1ccc(CN2CC(=O)N3[C@H](C2)[C@H](c2ccc(-c4ccccc4F)cc2)[C@@H]3CO)cc1	-4	0	-5
O=C(C[C@@H]1C=C[C@H](NC(=O)c2ccccc2)[C@@H](CO)O1)NCCc1ccncc1	2	0	?
Cc1cccnc1C(NC(=O)C1CCN(CCCc2ccccc2)CC1)c1ccc(Cl)cc1 (stereo not drawn)	2	0	20*
CCOc1ccc(/C=C2\SC(=S)N(CCC(=O)Nc3cccc(C(=O)O)c3)C2=O)cc1	1	0	32*
O=C(C1CC1)N1[C@H](CO)[C@H](c2ccccc2)C12CN(CCC(F)(F)F)C2	-13	0	16
CN(C)C(=O)C[C@H]1CC[C@H]2[C@@H](COC[C@H](O)CN2C(=O)C2CC2)O1	5	0	1
Cc1ccc(NC(=O)CN2C(=O)N/C(=C/c3cc(C)n(-c4ccc(C(=O)O)cc4)c3C)C2=O)cc1	26*	nt	7
